ChEMBL document CHEMBL4513216, “Probing the Open Global Health Chemical Diversity Library for Multistage-Active Starting Points for Next-Generation Antimalarials” (ACS Infect Dis, 2020)

Assay: Toxicity liver stage against HepG2, at 10uM
Assay type: cell-based
Set-up: test concentration 10 uM, cell line HepG2-A16-CD81EGFP
Details: human, HepG2-A16-CD81EGFP cells; read-out: INHIBITION
Procedure, shortened: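 Uninfected HepG2-A16-CD81EGFP cells, 3 × 10^3 per well, 1536-well, plated on prespotted compound at 10 μM final, parasite-free screening media added to match infected plates; puromycin 10 μM positive, DMSO 0.5% negative; run in parallel with 48 h PbLuc assay at 37 °C, 5% CO2; viability by CellTiter-Glo luminescence, normalized to controls.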

Row | Compound | cytotoxicity at 10 µM
1 | NC(CC1CCCCC1)c1ccccc1 (stereo not given) | -4.8%
2 | O=C(NC[C@H]1OC[C@@H](NC2COC2)[C@@H]1O)c1ccccc1 | -1.05%
3 | Cc1ccc2c(c1)nc1n2[C@@H](CNC(=O)c2cccnc2)COC1 | 5.29%
4 | Cc1ccc(CN2CC[C@H](c3nnc(COc4ccc(F)cc4)o3)C2)o1 | 5.2%
5 | CCCC(=O)n1ccn(S(=O)(=O)c2ccc(C)cc2)c1=O | 8.08%
6 | COc1ccc(C2CCCCCN2Cc2cn(C)nc2C)cc1 (stereo not given) | -4.96%
7 | COc1ccc2c(c1)OC1(CCN(Cc3ccccc3C)CC1)CC2=O | 6.52%
8 | CN1C(=O)C2(CC(=O)Nc3c2cnn3C(C)(C)C)c2c(Cl)cccc21 (stereo not given) | 3.41%
9 | Cn1c(CN2CCOCC2)cc(=O)c(O)c1CN1CCOCC1 | -5.61%
10 | O=C(CN1C(=O)CCC1=O)NCC1(O)CCc2ccccc21 (stereo not given) | -15.7%
11 | CC(C)Nc1nc2c(c(NC3CC3)n1)CN(C(=O)c1ccncc1)CC2 | -2.29%
12 | CS(=O)(=O)N1C[C@H]2CCC[C@@]2(COCC2CCOCC2)C1 | -0.173%
13 | O=C(c1nc2c(s1)CCCN2C(=O)C1CC1)N1CCCC1 | 7.02%
14 | CS(=O)(=O)N1CCOC2(CCN(c3nccs3)CC2)c2ccccc21 | 1.18%
15 | COCCNC(=O)C1CN(Cc2ccsc2)Cc2ccnn2C1 (stereo not given) | -6.07%
16 | CNC(=O)[C@@]12CCC3(CCN(S(=O)(=O)C4CC4)CC3)[C@@H]1CN(C(C)=O)C2 | -0.201%
17 | O=C(Cc1ccsc1)N1CCn2cc(Cn3cncn3)nc2C1 | -142%
18 | COc1cccc(C2CC(=O)Nc3nc(N)sc32)c1OC (stereo not given) | 3.74%
19 | Cc1csc([C@@H]2C[C@@H]3CCN(C(=O)c4cc(C)on4)C[C@H]3O2)n1 | 4.88%
20 | O=C(c1ccsc1)N1CC(C(=O)N2CCOCC2)C2(CCOCC2)C1 (stereo not given) | -1.1%
21 | CCN(CC)c1nc(Nc2cccc(C(=O)O)c2)nc2ccccc12 | 12%
22 | CN1CCN(C(=O)c2[nH]nnc2Nc2ccccc2F)CC1 | 1.36%

Row | Compound | cytotoxicity at 10 µM
23 | Cc1nn(C)c(C)c1NC(=O)CCn1ncc2c(C)cccc21 | -10.8%
24 | COCCC(=O)NCc1ccc(-c2ccccc2C(=O)O)cn1 | 1.92%
25 | Fc1cccc(CN2CCC[C@H](Cn3nnc(-c4ccccn4)n3)C2)c1 | 3.44%
26 | CO[C@@H]1CC[C@@H](NC(=O)CCc2ccc(Cl)cc2)[C@H]1O | 3.84%
27 | Cc1ncoc1C(=O)N1CCCC(c2ccc3c(N)nn(C)c3n2)C1 (stereo not given) | 2.76%
28 | Cc1cc(N(C)Cc2ncc(-c3ccccc3C(=O)O)s2)ncn1 | -0.241%
29 | Cc1cc(C(F)F)nn1C(C)C(=O)NCc1nccn1C (stereo not given) | 4.86%
30 | CC(C)C(=O)N1CCCC([C@@H]2C[C@H](C(F)F)n3ncnc3N2)C1 (stereo not given in full) | -3.41%
31 | CO[C@H]1CCN(C(=O)c2ccc3[nH]nnc3c2)C[C@@]12CCCO2 | -5.38%
32 | Cc1ccnc(C2CCN(C(=O)CCn3ncc4ccccc43)C2)n1 (stereo not given) | -22.3%
33 | CCn1cc(CN2CCN(CC(O)c3ccc(C)cc3C)CC2)cn1 (stereo not given) | -24.6%
34 | c1ccc(-c2cc(CNCCN3CCOCC3)c3nnnn3c2)cc1 | -17.6%
35 | c1ccc(CN2CCC(c3nccnc3-n3ccnc3)CC2)cc1 | -19.6%
36 | Cc1cncc(C(=O)N[C@@H]2CC[C@@H](N3CCOCC3)[C@@H]2O)c1 | 0.331%
37 | CNC(=O)c1cccc(C2CNCCN2C(=O)C2CCNCC2)c1 (stereo not given) | -2.39%
38 | O=C(c1ccc(Cl)cc1)N1CCC(N2CCNC2=O)CC1 | 12.6%
39 | Cc1c(CNC2CCN(c3ccccc3OC(F)F)C2)cnn1C (stereo not given) | -1.77%
40 | CC(C)(NC(=O)NCc1cccc(Br)c1)C(=O)O | 9.13%
41 | CCc1nc(Cn2cncc(Br)c2=O)no1 | -11.8%
42 | CC1CN(C(=O)c2ccc(C(N)=O)cc2)c2ccc(F)cc2O1 (stereo not given) | 8.07%
43 | Cc1noc(C)c1NC(=O)CCn1cc(Br)ccc1=O | 7.07%
44 | CC(Cn1ccnc1)NC(=O)NCCN1CCCCCC1=O (stereo not given) | -1.26%

Row | Compound | cytotoxicity at 10 µM
45 | Cc1cnn(CC(=O)N(CC2CN(C)CCO2)c2nccs2)c1 (stereo not given) | 1.79%
46 | CC(=O)c1cccc(OCCCC(=O)N(C)Cc2cscn2)c1 | 0.175%
47 | COc1cc(C(=O)NS(=O)(=O)c2cncc(Br)c2)cc(Cl)c1OC | -2.21%
48 | CC(C)c1cc(NC(=O)CN2CCCC(Cn3cncn3)C2)on1 (stereo not given) | 14%
49 | Cc1cnc(C(C)(C)NC(=O)NCc2ccc(C#N)cc2F)s1 | 15.1%
50 | CC(C)N(C)Cc1ccccc1CNc1ccc2nncn2n1 | 0.425%
51 | Cc1ccc(CNC(=O)CN2CCN(CCO)CC2)s1 | 9.03%
52 | CSCc1cc(F)ccc1CNCc1cccc(O)c1 | -3.58%
53 | Cn1cnnc1C1CCCN(C(=O)c2cc(C3CC3)on2)C1 (stereo not given) | 5.14%
54 | Cc1nn(C)c(N(C)C)c1CNC1CCCCNC1=O (stereo not given) | 7.76%
55 | O=C(Nc1ccccc1Cn1cccn1)N1CCC(N2CCCC2)C1 (stereo not given) | 2.06%
56 | CCN(CC)C(=O)C1CCN(c2ccc(Cl)cc2C#N)CC1 | 12.2%
57 | CC(=O)c1ccc(-n2c(C)cn(CCC#N)c2=O)cc1 | 19.3%
58 | CC(C)OCCCNC(=O)CSc1nnc(OC(C)C)s1 | -5.89%
59 | Cc1ccc(C(C)NC(=O)Cc2c(C)nc3c(c2C)c(=O)[nH]n3C)o1 (stereo not given) | -16.3%
60 | O=C(Nc1cccc(CN2CCOC2=O)c1)N1CCOCC1 | -8.6%
61 | Cc1ncoc1C(=O)N1CCn2c(COc3cccnc3)cnc2C1C (stereo not given) | -8.93%
62 | Cn1cc(-c2nnn3c2COC(CNCC2CCOCC2)C3)cn1 (stereo not given) | 0.171%
63 | CCCN(C)c1ncc2c(n1)N(C)CCN(CC1CC1)C2=O | -5.69%
64 | Cc1cc(CN2CCC=C(CN(C)C(=O)c3ccco3)C2)no1 | 6.65%
65 | CCC(C)N(Cc1ccc(C)cc1)Cc1c[nH]c(C)n1 (stereo not given) | 7.87%
66 | O=C(O)C1(Cc2ccccc2Cl)CCN(c2ncccn2)CC1 | 7.04%

Row | Compound | cytotoxicity at 10 µM
67 | CC(=O)Nc1ccc(Cl)c(C(=O)N(C)Cc2nc(C)c[nH]2)c1 | 1.37%
68 | CCn1c(CN(C)C)nnc1C1CCN(Cc2ccc(Cl)c(F)c2)CC1 | 3.73%
69 | Cc1ccn(CCNc2ncnc3c2CCN(S(C)(=O)=O)CC3)n1 | -3.03%
70 | c1cc(-c2cnccn2)cc(-c2ccn(CCN3CCCCC3)n2)c1 | -4.54%
71 | Cn1nc(C2CC2)c2c1NC(=O)CC2c1ccc(CN2CCCCC2)s1 (stereo not given) | -6.37%
72 | Cn1c(CO)nnc1CC1CCN(Cc2ccc(C#N)cc2)CC1 | 4.98%
73 | OC1CCCOC12CCN(c1ncccn1)CC2 (stereo not given) | 3.73%
74 | O=C1CCCN1Cc1nc(-c2ccsc2)no1 | -5.41%
75 | CN1CCN(C2CCOCC2)CC12CCC(=O)N(CC1CC1)CC2 (stereo not given) | -1.93%
76 | O=C(Cc1ccc(F)cc1Cl)N1C[C@@H](CN2CCC(O)CC2)[C@@H](CO)C1 | 9.32%
77 | COc1cc(C)ccc1OCc1nc(C(=O)N2CCC(C)CC2)co1 | -45%
78 | Cc1cc(C)nc(CCNC(=O)C(c2ccc(F)cc2)N(C)C)n1 (stereo not given) | -40.1%
79 | Cc1nc(CN2CCC(C(=O)O)(n3ccc(-c4ccco4)n3)CC2)co1 | -12.1%
80 | CCS(=O)(=O)N1CCC(c2nnc(Cn3cccn3)n2C2CC2)CC1 | -14.2%
81 | COc1ccccc1-c1cc(C(F)(F)F)c2c(C)nn(CC(=O)O)c2n1 | 5.25%
82 | CS(=O)(=O)NC1CCN(C(=O)NCCc2ccccn2)CC1 | -14.4%
83 | CCCNC(=O)NC(=O)CN1CCN(Cc2nccn2CC)CC1 | -14.3%
84 | CCn1cc(NC(=O)C2CCN(CCOC(C)C)CC2)cn1 | -5.4%
85 | CN(C)CC1CN(c2ccc(C#N)cn2)CCO1 (stereo not given) | -4.67%
86 | COCCc1noc(CN2CCCCC2Cn2cc(C)cn2)n1 (stereo not given) | -8.54%
87 | Cc1nn(C)c(C)c1C1CCCN1Cc1cccc(C(N)=O)c1 (stereo not given) | -10.2%
88 | CC(O)CN1CCN(C(=O)c2cccn2Cc2ccncc2)CC1 (stereo not given) | -10.9%

Row | Compound | cytotoxicity at 10 µM
89 | Cc1nc(C)n(CC2CCCN(c3ncnc4[nH]ccc34)C2)n1 (stereo not given) | 12.8%
90 | O=C(NCCc1cccc(F)c1)NCC(O)c1cccc(F)c1 (stereo not given) | -13.1%
91 | COc1ccc(CCC(=O)Nc2cccnc2N2CCCC2)cc1Br | 1.06%
92 | c1ncn(CC2CN(CC3CCCC3)CCO2)n1 (stereo not given) | 4.93%
93 | FC(F)CNc1cnc(C2CCCN2)cn1 (stereo not given) | 0.865%
94 | COc1cc(C(C)=O)ccc1OCCNCc1ccco1 | -5.05%
95 | CN1CCO[C@H]2CN(S(=O)(=O)c3ccc(C#N)cc3)C[C@H]21 | 7.25%
96 | O=c1ccc2c(n1CC1CCOCC1)CCN(Cc1ccoc1)CC2 | -128%
97 | COc1cc(COCC2CCN(Cc3cccnc3)CC2)cc(OC)c1 | 0%
98 | Cc1ccccc1N1CC2(CCCCN2CC2CC2)CC1=O (stereo not given) | 10.4%
99 | CN1C[C@@H]2CN(C(=O)NCc3ccccc3)CCC[C@]2(C(=O)O)C1 | 9.55%
100 | O=C([C@H]1COC[C@H]2CN(C3CCCC3)C[C@H]21)N1CCCCO1 | -9.47%
101 | O=C1CC2(CCN(Cc3cccnc3)C2)CN1c1cncnc1 (stereo not given) | -65.7%
102 | CN(C)[C@@H]1CN(C(=O)Cc2ccc(F)cc2)[C@@H]2CCCO[C@H]12 | 3.88%
103 | Cc1ccc(C(=O)N2CCn3cc(CN(C)Cc4ccco4)nc3C2)o1 | 12.4%
104 | Cn1cc(C(=O)N2CC[C@@H]3[C@@H]2CCN3Cc2ccccc2)cn1 | -69.8%
105 | Cc1cccc(CN2CC3(CCN(C4CCOC4)CC3)OCC2=O)n1 (stereo not given) | -2.92%
106 | Cc1cc(CCC(=O)Nc2nncs2)nc(C2CCCN2)n1 (stereo not given) | -28%
107 | COCCC(=O)NCCn1nc(C2CCNC2)c2cccnc21 (stereo not given) | -16.5%
108 | CN1CC(=O)N(c2cccc(F)c2)CC12CCN(S(=O)(=O)C1CC1)C2 (stereo not given) | -71.8%
109 | CC(C)NC(=O)[C@H]1C[C@H]2CN(C(=O)NCCc3ccccc3)C[C@@H]1O2 | 1.25%
110 | CS(=O)(=O)CCC(=O)N1C[C@H]2CC[C@@H](C1)N(Cc1ccccn1)C2=O | 7.23%
